Assay outcomes (PubChem)
Rows were chosen to be rich in hits. Some 4.3% of all compounds tested hit in one or more screens of this group.
SR-BI DiI-HDL act: SR-BI HDL lipid transfer activation; CHO ldlA[mSR-BI] cells, DiI-HDL uptake fluorescence, 3 h; 100 = double the neutral-control signal; activation, % at 12.5 µM; 320,000 compounds, 0.096% hits;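 active means mean replicate activation of at least 60% and every replicate at or above 60%; inconclusive means mean or all-replicate condition met, but not both; inactive means mean below 60% and not all replicates reaching 60%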
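Assay system: LDL receptor-deficient CHO ldlA cells overexpressing murine SR-BI / Medium: BSA-supplemented, HEPES-buffered Ham's F12, pH 7.4 / Probe or stimulus: DiI-labelled HDL at 10 µg/mL final / Timing: compound with DiI-HDL co-incubation, 3 h at 37 °C / Technique: bottom-read cell fluorescence after medium removal, ex 550/em 595 nm / Measure: HDL uptake via cellular fluorescence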
SMARCA2 activ: SMARCA2 function activation, primary screen; activation, % at 9.1 µM; 370,000 compounds, 1% hits; AID 652017; MG213 cells, MMTV-luciferase reporter, dexamethasone, overnight; in the data active means activation above about 7.8%
SR-BI HDL uptake: mouse SR-BI HDL lipid transfer inhibition | AID 488896 | 320,000 compounds, 0.96% hits | Q61009 | ldlA[mSR-BI] CHO cells, DiI-HDL uptake fluorescence, 3 h | inhibition, % at 12.5 µM;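 active means mean replicate inhibition of at least 70% and a set share of replicates each scoring 70 or more; inconclusive means meets just one of the two criteria; inactive means fails both criteria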
Target sequence (Q61009 whole entry, looked up): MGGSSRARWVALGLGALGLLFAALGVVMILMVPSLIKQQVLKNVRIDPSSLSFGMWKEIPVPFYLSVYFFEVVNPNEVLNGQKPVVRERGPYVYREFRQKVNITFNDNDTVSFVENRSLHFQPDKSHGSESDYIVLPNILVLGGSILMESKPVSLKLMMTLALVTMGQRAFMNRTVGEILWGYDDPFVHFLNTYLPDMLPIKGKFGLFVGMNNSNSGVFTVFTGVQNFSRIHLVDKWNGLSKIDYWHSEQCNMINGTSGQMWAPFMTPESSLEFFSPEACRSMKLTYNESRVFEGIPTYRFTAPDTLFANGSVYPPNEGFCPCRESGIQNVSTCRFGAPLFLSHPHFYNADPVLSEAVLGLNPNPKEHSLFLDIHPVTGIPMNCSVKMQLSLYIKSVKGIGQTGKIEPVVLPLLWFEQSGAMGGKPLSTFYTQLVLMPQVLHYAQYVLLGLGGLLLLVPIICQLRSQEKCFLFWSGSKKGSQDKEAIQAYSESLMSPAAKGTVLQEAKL
Hep lipid drop: hepatic lipid droplet formation modulation; 240,000 compounds, 0.4% hits; AID 1656; AML12 mouse hepatocytes, oleate lipid droplets, BODIPY imaging; inhibition, % at 6.5 µM;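 active means lipid droplet intensity inhibited by at least 50%, with more than 500 cells counted; inconclusive means wells with under 300 cells, treated as cytotoxic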
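Test system: AML12 hepatocytes (mouse); reagent: oleate loading, 100 µM; dosing: one dose, 6.5 µM compound; incubation: overnight exposure; signal: fluorescence imaging, 20x objective, two fields per well; read-out basis: % inhibition of corrected integrated BODIPY droplet signal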
Yeast superoxide: caloric restriction mimetics inhibiting age-related superoxide in yeast | AID 2690 | 330,000 compounds, 0.18% hits | superoxide response (% of plate mean), % at 10 µM | S. cerevisiae aged cells, superoxide DHE fluorescence; stronger effect = lower value;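 active means superoxide response under a set limit, about three screen SD below normal, cut at about 65% in these data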;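 further: yeast aged for seven days with compound at 30 °C before DHE staining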
AHR act: activates the human aryl hydrocarbon receptor. P35869. AHR-responsive luciferase reporter cells, luminescence. activation, % at 5 µM. 320,000 compounds, 2.5% hits. AID 2796; in the data active means activation above about 47%
A number is an active result; . = inactive; ? = inconclusive; / = no result shown.

SMILES | SR-BI DiI-HDL act | SMARCA2 activ | SR-BI HDL uptake | Hep lipid drop | Yeast superoxide | AHR act
CCOc1ccccc1CNC(=O)c1nn(C)c2c1CS(=O)(=O)c1ccccc1-2 | . | . | 88 | . | . | .
O=C(Nc1ccc(C(=O)N2CCOCC2)cc1)c1cc(-c2cccnc2)nc2ccc(Br)cc12 | . | . | 81 | / | . | .
Nc1ncnc2c1ncn2[C@@H]1O[C@H](CNS(=O)(=O)c2cc(S(=O)(=O)c3ccccc3)cs2)[C@@H](O)[C@H]1O | 130.5 | . | . | / | . | /
CCOC(=O)c1sc(N/N=C/c2cc(Br)c(O)c(OC)c2)nc1C | . | . | . | . | . | 67
c1ccc(-c2nc(NC3CCCC3)c3ccccc3n2)cc1 | . | . | . | . | . | 53.4
O=C(OC12CCCN(C1)/C(=C/c1ccc(Cl)cc1)C2)c1cccc(F)c1 (configuration not stated) | / | . | / | / | / | /
C/C(CC(=O)NCc1ccc(F)cc1)=N\NC(N)=S | . | . | 87 | . | . | .
S=C1NC(c2ccccc2)=CC(c2ccccc2)N1 (configuration not stated) | . | . | 82.2 | . | . | .
COC(=O)c1cc(C(=O)NCC2CCCCC2)cc([N+](=O)[O-])c1 | . | . | . | . | . | .
N#CC1=C(N)SC(N)=C(C#N)C1CCc1ccccc1 | . | . | . | . | . | 86
Cc1cccn2c(=O)c3cc(C(=O)NC4CCCCC4)c(=N)n(Cc4ccccc4)c3nc12 | . | . | . | . | . | .
O=C(NCCSc1c[nH]c2ccccc12)c1ccc2c(c1)OCO2 | . | . | . | . | . | 50.5
C=C(C)CSc1nc2ncc(Cl)cc2[nH]1 | . | . | . | . | . | .
CCn1c(SCC(=O)NN=Cc2c[nH]c3ccccc23)nc2ccccc21 | / | . | / | / | / | /
CCn1c(CSc2nc3ccccc3[nH]2)nc2cc(C(=O)O)ccc21 | . | . | . | . | . | 59.9
CCOc1ccc(Oc2c(Cl)cnn(Cc3cccc4ccccc34)c2=O)cc1 | / | . | / | / | / | /
Cc1nc2sccn2c1-c1nc(-c2cc3ccccc3o2)cs1 | . | . | . | / | . | 53.9
Oc1ccc(/C=N/NC(=S)Nc2cccnc2)cc1O | . | . | . | . | . | 79.4
C/C(=N\Nc1nc2ccccc2[nH]1)c1ccc2c(c1)OCCO2 | . | . | . | . | . | 56.1
COc1ccc(N2C(=O)C3CCCN3C2c2ccccc2F)cc1 (configuration not stated) | . | . | . | / | . | .
COC(=O)[C@]12C[C@H](CC(=O)NCc3cccs3)C(=O)N(CCC3=CCCCC3)C1=C[C@H](C1CCCC1)O[C@@H]2C | / | . | / | / | / | /
COc1ccc(-c2nc(-c3ccccc3)c(-c3cccs3)[nH]2)cc1OC | . | . | . | . | . | 81
Cc1ccc(Nc2nc(C(=O)NCc3ccco3)cs2)cc1 | . | . | . | / | . | 52
c1cncc(N=c2scc(-c3cccc4ccccc34)n2CCCn2ccnc2)c1 | . | . | . | . | . | 55.7
CCn1c(Cc2cccs2)nnc1SCC(=O)Nc1ccccc1-c1ccccc1 | / | . | / | / | / | /
SMILES | SR-BI DiI-HDL act | SMARCA2 activ | SR-BI HDL uptake | Hep lipid drop | Yeast superoxide | AHR act
CCOc1ccc(CCNC(=O)CCn2nc(C)c3c(C)n(-c4ccccc4)nc3c2=O)cc1 | . | . | . | . | . | .
CCCCNC(=O)OC1CCC12CCC(c1ccccc1)CC2 (configuration not stated) | / | . | / | / | / | /
O=C(NNc1nc2ccccc2s1)Nc1ccc(F)cc1 | / | . | / | . | . | 75.0
Cc1ccc(C(=O)NC(=S)Nc2c(C)ccc3nsnc23)cc1 | . | . | . | . | . | 93.8
COc1ccc(Nc2cc(Nc3cc(OC)c(OC)c(OC)c3)ncn2)cc1 | . | . | . | / | . | 59
CCOc1ccccc1Nc1nc(-c2sc(NC(=O)c3ccco3)nc2C)cs1 | . | . | . | / | . | 66
COc1ccc(NS(=O)(=O)c2ccc(NC(=S)NC(=O)c3cccnc3)cc2)nn1 | . | . | . | . | . | .
CCOc1ccc(C(=O)NCC(=O)NC(C)c2ccc(-n3ccnc3)cc2)cc1OCC (configuration not stated) | . | . | . | . | . | .
Cc1ccc2[nH]c(O)c(N=Nc3ccccc3[N+](=O)[O-])c2c1 | . | . | . | / | / | /
C=CC[C@H]1c2ccccc2[C@H]2N3N=Cc4ccccc4[C@H]3[C@H](CCCC)C(=O)N2N1C(=O)NCc1ccccc1 | / | . | / | / | / | /
CN[C@H]1C[C@H]2c3[nH]c4cccc(-c5ccc6c(c5)OCO6)c4c3CCN2C[C@H]1[C@H](C)O | / | . | / | / | / | /
COc1ccc(NC(=O)CCCn2c(=O)oc3ccccc32)cc1Cl | . | 7.8 | . | . | . | .
Cc1cc(/C=C(\C#N)C(=O)NCc2ccco2)c(C)n1-c1cccnc1 | . | . | . | . | . | 69.9
C=CCn1c(=O)c(C(=O)Nc2ccccc2O)c(O)c2ccccc21 | . | . | . | / | . | 63.2
N#Cc1ccc(N/N=C/c2cn(-c3ccccc3)nc2-c2ccccc2)c([N+](=O)[O-])c1 | . | . | . | . | . | .
CN(C)CCNC(=O)C(=O)C1C(=O)Nc2ccccc21 (configuration not stated) | / | . | / | . | . | .
O=C(CCCN1C(=O)c2ccccc2C1=O)NCCCN1CCOCC1 | . | . | . | . | . | .
CCOC(=O)c1c(N)sc2c(OCC)c(Br)ccc12 | . | . | . | . | . | .
Cc1ccc(-c2csc(N3CCN(c4cc5c(cc4Cl)nc(-c4ccncc4)n5CCN4CCCCC4)CC3)n2)cc1 | . | . | . | . | . | .
O=C(NCCc1ccccc1)OCc1cn(Cc2cc(F)cc(F)c2)nn1 | / | . | / | / | / | /
O=C(c1cccc(Cl)c1)N1CCN(c2ncnc3c2cnn3-c2ccccc2)CC1 | . | . | . | . | . | .
O=C(Cc1nnc(NC(=O)c2ccccc2)s1)N/N=C\c1ccc(O)c(O)c1 | . | . | . | . | . | 56
CCOc1ccccc1NC(=O)CN(Cc1ccccc1)S(C)(=O)=O | . | . | . | . | . | .
CN(CCOC(=O)c1cccs1)C1CN(Cc2cn(Cc3ccccc3Cl)nn2)S(=O)(=O)C1 (configuration not stated) | / | . | / | / | / | /
O=C(Nc1ncc2c(n1)-c1ccccc1CC2)c1cccs1 | . | . | . | / | . | 63
COc1ccc(/C=N\NC(=O)Cc2cccs2)c(OC)c1OC | / | . | / | / | / | /
